Where a chain is given by its changes, count along the chain named.
How the values were obtained:
[1] = target: T1, Retinoic acid receptor beta (Homo sapiens, UniProt P10826); experiment: Transcriptional activation of Retinoic acid receptor RAR beta;NA=not active; parameters: species or system Cercopithecidae
T1 sequence (P10826 whole entry): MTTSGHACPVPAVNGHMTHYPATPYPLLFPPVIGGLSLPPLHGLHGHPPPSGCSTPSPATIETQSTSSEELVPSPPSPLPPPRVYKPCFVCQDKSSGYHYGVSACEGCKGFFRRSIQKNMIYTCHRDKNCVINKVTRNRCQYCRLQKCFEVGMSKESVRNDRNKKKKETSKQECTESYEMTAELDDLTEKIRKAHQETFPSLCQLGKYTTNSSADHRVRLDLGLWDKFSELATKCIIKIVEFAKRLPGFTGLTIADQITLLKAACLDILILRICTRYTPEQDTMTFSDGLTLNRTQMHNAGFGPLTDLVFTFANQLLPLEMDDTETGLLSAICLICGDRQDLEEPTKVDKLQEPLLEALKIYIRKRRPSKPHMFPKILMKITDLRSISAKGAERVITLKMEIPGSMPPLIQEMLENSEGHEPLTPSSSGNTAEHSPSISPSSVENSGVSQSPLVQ
Method in brief: (§1)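 CV-1 cells transiently cotransfected with the receptor construct and a reporter gene, with induced transcription measured. Activity is normalized to all-trans RA. EC50 is the concentration giving 50% of maximal observed response, from a single experiment in triplicate.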

[2] = target: T2, Retinoic acid receptor RXR-gamma (Homo sapiens, UniProt P48443); experiment: Transcriptional activation of Retinoid X receptor RXR gamma; parameters: species or system Cercopithecidae
T2 sequence (P48443 whole entry): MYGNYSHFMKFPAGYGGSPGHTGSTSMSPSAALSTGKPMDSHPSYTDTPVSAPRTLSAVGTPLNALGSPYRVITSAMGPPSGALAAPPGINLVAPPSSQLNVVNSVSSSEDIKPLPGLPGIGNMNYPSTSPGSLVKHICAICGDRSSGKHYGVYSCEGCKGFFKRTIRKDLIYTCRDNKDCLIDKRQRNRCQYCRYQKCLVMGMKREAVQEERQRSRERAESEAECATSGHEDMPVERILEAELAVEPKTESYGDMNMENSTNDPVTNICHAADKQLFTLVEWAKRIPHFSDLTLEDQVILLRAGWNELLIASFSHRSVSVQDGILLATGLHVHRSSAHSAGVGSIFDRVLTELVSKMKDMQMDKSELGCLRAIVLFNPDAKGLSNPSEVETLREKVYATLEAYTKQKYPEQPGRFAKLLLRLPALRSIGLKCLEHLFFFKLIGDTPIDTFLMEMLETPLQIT
Method in brief: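 CV-1 cells transiently cotransfected with the receptor construct and a reporter gene, with induced transcription measured. Activity is normalized to all-trans RA.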

[3] = target: T3, Retinoic acid receptor alpha (Homo sapiens, UniProt P10276); experiment: Transcriptional activation of Retinoic acid receptor RAR alpha;NA=not active; parameters: species or system Cercopithecidae; method in brief: as §1
T3 sequence (P10276 whole entry): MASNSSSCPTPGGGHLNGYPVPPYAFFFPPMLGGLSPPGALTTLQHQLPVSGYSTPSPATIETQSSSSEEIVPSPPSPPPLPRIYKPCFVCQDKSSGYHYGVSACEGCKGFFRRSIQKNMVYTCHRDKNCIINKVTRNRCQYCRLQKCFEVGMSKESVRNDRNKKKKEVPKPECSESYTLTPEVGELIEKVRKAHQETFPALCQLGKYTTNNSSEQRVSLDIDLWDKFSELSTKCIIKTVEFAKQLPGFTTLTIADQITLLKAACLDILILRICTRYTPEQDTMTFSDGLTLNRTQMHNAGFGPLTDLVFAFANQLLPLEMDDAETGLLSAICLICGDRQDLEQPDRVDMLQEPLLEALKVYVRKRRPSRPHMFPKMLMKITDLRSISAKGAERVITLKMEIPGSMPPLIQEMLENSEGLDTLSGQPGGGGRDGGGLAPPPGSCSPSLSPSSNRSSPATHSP

[4] = target: T4, Retinoic acid receptor RXR-alpha (Mus musculus, UniProt P28700); experiment: Dissociation constant for binding to Retinoid X receptor alpha
T4 sequence (P28700 whole entry): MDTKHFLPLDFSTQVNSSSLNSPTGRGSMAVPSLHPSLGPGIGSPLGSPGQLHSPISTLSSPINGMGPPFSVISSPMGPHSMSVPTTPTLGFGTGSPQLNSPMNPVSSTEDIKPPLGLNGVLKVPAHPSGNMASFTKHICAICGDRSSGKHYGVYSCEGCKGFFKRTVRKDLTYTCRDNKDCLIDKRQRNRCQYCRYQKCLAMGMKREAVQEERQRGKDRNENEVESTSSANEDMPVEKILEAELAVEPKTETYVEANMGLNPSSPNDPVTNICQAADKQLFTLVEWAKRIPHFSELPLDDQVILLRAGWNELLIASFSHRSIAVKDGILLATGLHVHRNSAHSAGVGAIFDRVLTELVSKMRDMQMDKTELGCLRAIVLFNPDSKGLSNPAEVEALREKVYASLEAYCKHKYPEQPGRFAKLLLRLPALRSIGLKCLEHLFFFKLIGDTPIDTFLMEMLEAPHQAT

[5] = target: T5, Retinoic acid receptor gamma (Mus musculus, UniProt P18911); experiment: Dissociation constant for binding to Retinoic acid receptor gamma
T5 sequence (P18911 whole entry): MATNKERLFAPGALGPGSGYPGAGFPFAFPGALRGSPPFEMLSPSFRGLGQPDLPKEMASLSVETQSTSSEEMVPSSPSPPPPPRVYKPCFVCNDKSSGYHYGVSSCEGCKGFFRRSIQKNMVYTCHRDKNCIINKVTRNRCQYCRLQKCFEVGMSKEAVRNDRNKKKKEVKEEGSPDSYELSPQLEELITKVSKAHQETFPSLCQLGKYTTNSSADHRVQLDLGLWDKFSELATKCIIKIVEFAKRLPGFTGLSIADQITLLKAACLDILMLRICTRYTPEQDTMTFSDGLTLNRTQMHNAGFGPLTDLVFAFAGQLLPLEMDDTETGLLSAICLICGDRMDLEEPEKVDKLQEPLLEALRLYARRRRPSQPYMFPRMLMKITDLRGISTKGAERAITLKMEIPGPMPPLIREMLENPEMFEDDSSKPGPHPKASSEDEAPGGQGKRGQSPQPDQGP
Method in brief: (§2)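 Competitive binding assays against each receptor subtype, with Kd values taken from competition.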

[6] = target: T6, Retinoic acid receptor RXR-gamma (Mus musculus, UniProt P28705); experiment: Dissociation constant for binding to Retinoid X receptor gamma; method in brief: as §2
T6 sequence (P28705 whole entry): T2 sequence (P48443 whole entry) with A13T, Y15F, A31V, S34P, T228S, G230S, M258V, T450S

EC50 [1] | EC50 [2] | EC50 [3] | Kd [4] | Kd [5] | Kd [6] | Structure (SMILES)
Not Active | 0.042 µM | Not Active | 0.032 µM | – | – | Cc1cc2c(cc1Sc1ccc(C(=O)O)cn1)C(C)(C)CCC2(C)C
Not Active | 0.28 µM | Not Active | 0.296 µM | 10 µM | – | Cc1cc2c(cc1Sc1ccc(C(=O)O)cc1)C(C)(C)CCC2(C)C
Not Active | – | Not Active | 2.52 µM | 10 µM | 3.99 µM | Cc1cc2c(cc1S(=O)(=O)c1ccc(C(=O)O)cc1)C(C)(C)CCC2(C)C
Not Active | 1.6 µM | Not Active | > 10 µM | 10 µM | > 10 µM | Cc1cc2c(cc1[S+]([O-])c1ccc(C(=O)O)cc1)C(C)(C)CCC2(C)C (centres undefined)
Not Active | 1.9 µM | Not Active | 1 µM | 1 µM | 1 µM | Cc1cc2c(cc1Sc1ncc(C(=O)O)s1)C(C)(C)CCC2(C)C
– | – | Not Active | 3.87 µM | > 10 µM | – | CC1(C)CCC(C)(C)c2cc(Sc3ccc(C(=O)O)cc3)ccc21

From ChEMBL document CHEMBL1129630, “Synthesis and structure-activity relationships of retinoid X receptor selective diaryl sulfide analogs of retinoic acid” (J Med Chem, 1996)
